Assay results from ChEMBL document CHEMBL1143652, “Joys of molecules. 2. Endeavors in chemical biology and medicinal chemistry” (J Med Chem, 2005).
Values after ≈ are worked out from the molar mass of the structure shown.

Key:
[1] = In vitro cytotoxicity against leukemia P-388 tumor cells; type: functional, cell-based; conditions: Mus musculus, P388
[2] = test system: 1A9; assay: Inhibition concentration against human ovarian 1A9 tumor cells; type: functional, cell-based
[3] = biological target: Tubulin beta-4B chain (Homo sapiens) (UniProt P68371); assay: (§1) Tubulin polymerization at a concentration of 100 uM incubated for 90 minutes; type: functional
Summary of the method: (§2)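 Tubulin polymerization was read as percent polymerization, with test drug at 100 µM and a 90 min incubation.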

[4] = biological target: Tubulin beta-4B chain (Homo sapiens) (UniProt P68371); assay: as §1; summary of the method: as §2
[5] = test system: Enterococcus faecium; assay: Minimum inhibitory concentration against vancomycin resistant Enterococcus faecium; type: functional
[6] = test system: 1A9; assay: Cytotoxicity against 1A9 ovarian cancer cells; type: functional, cell-based; conditions: Homo sapiens
[7] = species on record: Felis catus; assay: Inhibition of LTC4 and LTD4 production in cat lung at 5 mM; type: functional
[8] = Antiproliferation activity against cancer cell lines by mixed-lymphocyte-reaction proliferation assay; type: functional, cell-based; conditions: Homo sapiens
[9] = test system: Staphylococcus aureus; assay: Minimum inhibitory concentration against methicillin resistant Staphylococcus aureus (MRSA); type: functional
[10] = test system: Bacteria; assay: Minimum inhibitory concentration against bacterial strains; type: functional
[11] = biological target: T1, Mycothiol S-conjugate amidase (Mycobacterium tuberculosis, UniProt P9WJN1); assay: Inhibition of Mycobacterium tuberculosis detoxification enzyme mycothiol-S-conjugate amidase (MCA)
T1 sequence (P9WJN1 whole entry): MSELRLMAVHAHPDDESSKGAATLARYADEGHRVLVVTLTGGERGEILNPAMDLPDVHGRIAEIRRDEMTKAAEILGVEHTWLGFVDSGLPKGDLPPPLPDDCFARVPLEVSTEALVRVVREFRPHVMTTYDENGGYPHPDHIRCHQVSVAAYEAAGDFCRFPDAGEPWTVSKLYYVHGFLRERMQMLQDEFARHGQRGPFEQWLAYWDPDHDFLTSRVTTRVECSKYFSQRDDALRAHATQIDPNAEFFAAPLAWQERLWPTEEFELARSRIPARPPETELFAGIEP

[12] = biological target: Protein kinase C (PKC); assay: Inhibitory activity against protein kinase C; type: protein assay
[13] = biological target: cAMP-dependent protein kinase (PKA) (Homo sapiens, UniProt P22694+P17612+P22612); assay: Inhibitory constant against the protein kinase A; type: protein assay
[14] = test system: Staphylococcus aureus; assay: Minimum inhibitory concentration against methicillin resistant Staphylococcus aureus (MRSA); range is 3-12 ug/mL; type: functional
[15] = test system: 1A9; assay: Inhibitory concentration against human 1A9 ovarian carcinoma cells; type: functional, cell-based
[16] = biological target: Polyunsaturated fatty acid 5-lipoxygenase (Homo sapiens) (UniProt P09917); assay: Inhibitory concentration against 5-lipoxygenase
[17] = test system: KB 3-1; assay: Cytotoxicity against KB3-1 human epidermoid cancer cells; type: functional, cell-based
[18] = test system: KB 3-1; assay: Cytotoxicity against KB-31 human epidermoid cancer cells; type: functional, cell-based
[19] = test system: MOLT-4; assay: Inhibitory concentration against MOLT-4 human T-cells; 10e-12; type: functional, cell-based
[20] = test system: MOLT-4; assay: Inhibitory concentration against MOLT-4 human T-cells; type: functional, cell-based
[21] = test system: 1A9; assay: Cytotoxicity against 1A9 human ovarian carcinoma cells; type: functional, cell-based
[22] = Staphylococcus aureus, read-out: MIC

Polyunsaturated fatty acid 5-lipoxygenase (Homo sapiens), sequence (P09917 whole entry): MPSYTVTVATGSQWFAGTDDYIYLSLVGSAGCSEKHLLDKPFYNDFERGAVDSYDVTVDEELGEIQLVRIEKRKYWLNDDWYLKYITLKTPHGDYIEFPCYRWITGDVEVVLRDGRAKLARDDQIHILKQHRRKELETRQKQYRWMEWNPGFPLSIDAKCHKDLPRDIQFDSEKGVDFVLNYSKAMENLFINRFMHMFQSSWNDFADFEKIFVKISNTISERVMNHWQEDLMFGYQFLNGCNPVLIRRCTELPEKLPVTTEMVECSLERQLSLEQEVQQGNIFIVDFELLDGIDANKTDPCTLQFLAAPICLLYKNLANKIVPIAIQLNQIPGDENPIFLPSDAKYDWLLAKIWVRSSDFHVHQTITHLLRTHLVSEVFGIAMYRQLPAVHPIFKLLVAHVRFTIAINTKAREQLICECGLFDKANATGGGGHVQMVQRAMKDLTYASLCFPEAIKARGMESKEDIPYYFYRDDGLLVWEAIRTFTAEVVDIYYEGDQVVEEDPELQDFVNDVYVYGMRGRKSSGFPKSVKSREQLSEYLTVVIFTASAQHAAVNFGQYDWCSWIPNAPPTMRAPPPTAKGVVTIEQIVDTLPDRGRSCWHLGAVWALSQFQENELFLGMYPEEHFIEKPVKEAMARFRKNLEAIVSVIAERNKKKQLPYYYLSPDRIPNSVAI
Tubulin beta-4B chain (Homo sapiens), sequence (P68371 whole entry): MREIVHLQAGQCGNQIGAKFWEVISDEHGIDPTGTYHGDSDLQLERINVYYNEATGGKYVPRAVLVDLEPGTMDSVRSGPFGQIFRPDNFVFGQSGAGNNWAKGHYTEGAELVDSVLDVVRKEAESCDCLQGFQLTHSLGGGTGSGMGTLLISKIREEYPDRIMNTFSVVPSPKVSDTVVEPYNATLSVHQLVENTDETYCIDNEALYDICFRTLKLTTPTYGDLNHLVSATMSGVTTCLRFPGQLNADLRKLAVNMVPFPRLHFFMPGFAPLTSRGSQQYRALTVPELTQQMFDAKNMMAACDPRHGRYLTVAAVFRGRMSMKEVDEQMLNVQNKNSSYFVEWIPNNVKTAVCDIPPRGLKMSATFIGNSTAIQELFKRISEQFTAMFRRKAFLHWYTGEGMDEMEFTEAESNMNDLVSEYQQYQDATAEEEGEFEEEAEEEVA

COC(=O)[C@]1(O)C(=O)c2c(cc(C)c(Br)c2O)[C@H]2[C@@H](C(C)C)CC[C@]21C [HAMIGERAN A]
IC50 [1]: 31.6 µM

CCCOC(=O)/C1=C/[C@@H]2[C@@H](C(C)C)CC=C(C)[C@@H]2C[C@H](OC(=O)/C=C/c2cn(C)cn2)[C@]2(C)C=C[C@@]1(OC)O2
IC50 [2]: 0.003 µM
TP [3]: 69%
TP [4]: 69%

CC(C)C[C@H]1NC(=O)[C@H](Cc2ccccc2)NC(=O)CNC(=O)[C@H](C)NC(=O)[C@H](Cc2ccc(O)cc2)NC(=O)/C=C\c2ccccc2OCOC1=O
MIC [5]: 0.25 mg/L (≈ 0.343 µM)

CO[C@@]12C=C3C(=O)O[C@]4(O[C@]35[C@@H](C1)C(C)(C)OC5(CC=C(C)C)C2=O)C(=O)C1=C(C=CC(C)(C)O1)C(=O)C4CC=C(C)C (stereo partly specified) [1-O-METHYLLATERIFLORONE]
IC50 [6]: 25 µM

CCCCC/C=C\C/C=C\C1(/C=C\C2(/C=C\CCCC(=O)O)CC2)CC1
Inhibition [7]: 5%

CCCCCCCCCC[C@H]1CC1CCCC/C=C\CC[C@@H](O)C(=O)N[C@@H](CO[C@@H]1OC(CO)[C@@H](O)[C@H](O)[C@@H]1OCC=C(C)C)[C@H](O)CCC/C=C\CCCC[C@@H]1C[C@@H]1CCCCCCCCCC (single isomer, unassigned)
IC50 [8]: > 50 µM

CCCCC/C=C\C1(/C=C\C2(/C=C\C3(/C=C\CCCC(=O)O)CC3)CC2)CC1
Inhibition [7]: 10%

CC1(C)C=Cc2cc(-c3ccco3)cc(/C=C(/C#N)c3ccc(O)cc3)c2O1
MIC [9]: 2 mg/L (≈ 5.41 µM)
MIC [9, 22]: 2 mg/L (≈ 5.41 µM)

O=C(NCCSSc1ccc(F)cc1)/C(Cc1cccc(Br)c1)=N/O
MIC [10]: 0.11 ug m/L
IC50 [11]: 90 µM

CNC(=O)/C1=C/[C@@H]2[C@@H](C(C)C)CC=C(C)[C@@H]2C[C@H](OC(=O)/C=C/c2cn(C)cn2)[C@]2(C)C=C[C@@]1(OC)O2
IC50 [2]: 0.045 µM
TP [3]: 52%
TP [4]: 52%

O=C(N[C@@H]1CNCCC[C@H]1OC(=O)c1ccc(C(=O)c2c(O)cccc2C(=O)O)cc1)c1ccc(O)cc1
Ki [12]: 0.08 µM
Ki [13]: 0.0034 µM

Nc1ccc(SSCCNC(=O)/C(Cc2ccc(O)c(Cl)c2)=N/O)cc1
MIC [10]: 1.23 ug m/L
IC50 [11]: 35 µM

O=C(NCCSSc1ccc(F)cc1)/C(Cc1cc(F)cc(F)c1)=N/O
MIC [10]: 0.46 ug m/L
IC50 [11]: 2720 µM

CC1(C)C=Cc2cccc(/C=C(/C#N)c3ccc(O)cc3)c2O1
MIC [14]: 12 mg/L (≈ 39.6 µM)
MIC [14, 22]: 12 mg/L (≈ 39.6 µM)

COCn1c(Cl)c2c3c(cccc31)-c1cccc3c1OC[C@@]3(c1ccccc1)c1oc(C)nc1-c1nc(Cl)c-2o1
IC50 [15]: 3.6 µM

CCOC(=O)c1c(OCC)cc(C)cc1[C@H]1[C@@H](C(C)C)CC[C@@]1(C)C(=O)OCC
IC50 [1]: 54.2 µM

Nc1ccc(SSCCNC(=O)/C(Cc2cccc(Br)c2)=N/O)cc1
MIC [10]: 0.09 ug m/L
IC50 [11]: 185 µM

CCCCC/C=C/C\C=C/C=C/C=C/[C@@H]1C[C@H]1CCCC(=O)OC
ID50 [16]: 6 µM

COC1(OC)C2=C(OC(C)(C)C=C2)C(=O)[C@@H](OC(=O)C2=C[C@]3(OC)C[C@H]4C(C)(C)OC(CC=C(C)C)(C3=O)[C@]24O)[C@@H]1CC=C(C)C
IC50 [6]: 9 µM

COC[C@@H](C[C@H]1O[C@@](O)([C@H](O)[C@@H]2C[C@H](OC)[C@@H](O)CC/C=C(C)/C=C/[C@@H](O[C@@H]3O[C@@H](C)[C@H](OC)[C@@H](O)[C@@H]3O)[C@H](C)/C=C(C)/C=C(C)/C=C(\C)C(=O)O2)[C@H](C)[C@@H](O)[C@H]1C)OC1C[C@](C)(O)[C@@H](O[C@H]2C[C@@H](OC)[C@H](O)[C@@H](C)O2)[C@H](C)O1 (stereo partly specified) [APOPTOLIDIN]
IC50 [15]: 240 µM

CC(C)=CCc1c2c(c(O)c3c1O[C@]14C(=C[C@@H]5C[C@H]1C(C)(C)OC4(CC=C(C)C)C5=O)C3=O)C=CC(C)(C)O2
IC50 [17]: 8.41 µM
IC50 [18]: 8.41 µM

CC(C)=CCc1c2c(c(O)c3c1O[C@]14C(=C[C@@H]5C[C@H]1C(C)(C)OC4(CC=C(C)C)C5=O)C3=O)C=CC(C)(CCC(C)C)O2 (stereo partly specified)
IC50 [17]: 6.01 µM
IC50 [18]: 6.01 µM

COC(=O)N/C(C)=C1/C(=C/CSSSC)[C@@](O)(CC=O)C#C/C=C\C#C[C@@H]1O
IC50 [19]: 1.2 pM
IC50 [20]: 1.2 pM

CCOC(=O)/C1=C/[C@@H]2[C@@H](C(C)C)CC=C(C)[C@@H]2C[C@H](OC(=O)/C=C/c2cn(C)cn2)[C@]2(C)C=C[C@@]1(OC)O2
IC50 [2]: 0.002 µM
TP [3]: 46%
TP [4]: 46%

CCCCC/C=C\C\C=C/C=C/C=C/[C@@H]1C[C@H]1CCCC(=O)O
ID50 [16]: 44 µM

CC/C=C/C=C/C(=O)N/C=C/C[C@H](O)C[C@H]1C[C@H](OC(C)=O)C[C@H](Cc2cccc3c2C(=O)OC(C)(C)O3)O1
IC50 [21]: 0.035 µM

CCOC(=O)/C1=C/[C@@H]2[C@@H](C(C)C)CC=C(C)[C@@H]2C[C@H](OC(=O)/C=C/c2cn(C)cn2)[C@]2(C)C=C[C@@]1(O)O2 [SARCODICTYIN B]
IC50 [2]: 0.002 µM
TP [3]: 71%
TP [4]: 71%

COC1=C(CC=C(C)C)[C@]2(OC(=O)C3=C[C@]4(OC)C[C@H]5C(C)(C)OC(CC=C(C)C)(C4=O)[C@]35O2)C(=O)C2=C1C=CC(C)(C)O2
IC50 [6]: 5 µM

CCCCCCCCCC[C@H]1C[C@H]1CCCC/C=C\CC[C@@H](O)C(=O)N[C@@H](CO[C@@H]1O[C@@H](CO)[C@@H](O)[C@H](O)[C@@H]1OC/C=C(\C)CCC=C(C)C)[C@H](O)CCCCCCC[C@@H]1C[C@@H]1CCCCCCCCCC
IC50 [8]: 28 µM

O=C(N[C@@H]1CNCCC[C@H]1OC(=O)c1cc(O)c(C(=O)c2ccccc2C(=O)O)c(O)c1)c1ccc(O)cc1
Ki [12]: 0.64 µM
Ki [13]: 0.0039 µM

CC/C=C\C=C/C(=O)N/C=C/C[C@H]1C[C@H]2C[C@H](O)C[C@H](Cc3cccc(O)c3C(=O)O1)O2 [APICULAREN A]
IC50 [21]: 0.00078 µM

C=CCO[C@@H]1[C@H](OC[C@H](NC(=O)[C@H](O)CC/C=C\CCCC[C@@H]2C[C@@H]2CCCCCCCCCC)[C@H](O)CCCCCCC[C@@H]2C[C@@H]2CCCCCCCCCC)O[C@@H](CO)[C@@H](O)[C@@H]1O
IC50 [8]: 7.1 µM

CC/C=C\C=C/C(=O)N/C=C\C[C@H]1C[C@H]2C[C@H](O)C[C@H](Cc3cccc(O)c3C(=O)O1)O2
IC50 [21]: 0.0707 µM

CC(C)=CCCC1(C)C=Cc2c(O)c3c(c(CC=C(C)C)c2O1)O[C@]12C(=CC4C[C@H]1C(C)(C)OC2(CC=C(C)C)C4=O)C3=O (stereo partly specified) [GAMBOGIN]
IC50 [17]: 9.35 µM
IC50 [18]: 9.35 µM

Cc1cc2c(c(O)c1Br)C(=O)C(=O)[C@]1(C)CC[C@H](C(C)C)[C@H]21 [HAMIGERAN B]
IC50 [1]: 13.5 µM

CCNC1COC(OC2C(O[C@H]3C#C/C=C\C#C[C@@](C)(O)C(=C/CSC(C)=O)/C3=C(\NC(=O)OC)C(C)=O)OC(C)C(NOC3CC(O)C(SC(=O)c4c(C)c(I)c(OC5OC(C)C(O)C(OC)C5O)c(OC)c4OC)C(C)O3)C2O)CC1OC (stereo partly specified)
IC50 [19]: < 1 pM
IC50 [20]: < 10 pM

O=C(/C=C/c1ccccc1)N/C=C/C[C@H]1C[C@H]2C[C@H](O)C[C@H](Cc3cccc(O)c3C(=O)O1)O2
IC50 [21]: 0.05 µM

CC1OC(OC2C(Oc3c4cc5cc3Oc3ccc(cc3Cl)[C@H](O)[C@H]3NC(=O)[C@@H](NC(=O)[C@H]5NC(=O)[C@@H](CC(N)=O)NC(=O)[C@@H](NC(=O)[C@@H](N)CO)[C@@H](O)c5ccc(c(Cl)c5)O4)c4ccc(O)c(c4)-c4c(O)cc(O)cc4[C@H](C(=O)NCC(=O)O)NC3=O)OC(CO)C(O)C2O)CC(C)(NCc2cccc(OCC/C=C\COc3cccc(CNC4(C)CC(OC5C(Oc6c7cc8cc6Oc6ccc(cc6Cl)[C@@H](O)[C@@H](NC(=O)[C@H](N)CO)C(=O)N[C@@H](CC(N)=O)C(=O)N[C@H]8C(=O)N[C@H]6C(=O)N[C@H](C(=O)N[C@H](C(=O)NCC(=O)O)c8cc(O)cc(O)c8-c8cc6ccc8O)[C@H](O)c6ccc(c(Cl)c6)O7)OC(CO)C(O)C5O)OC(C)C4O)c3)c2)C1O (stereo partly specified)
MIC [5]: 0.25 mg/L (≈ 0.0779 µM)

Cc1cc(O)c2c(c1)[C@H]1[C@@H](C(C)C)CC[C@@]1(C)C(=O)C2=O
IC50 [1]: 13.9 µM

CCCCCCCCCC[C@H]1C[C@H]1CCCC/C=C\CC[C@@H](O)C(=O)N[C@@H](CO[C@@H]1O[C@@H](CO)[C@@H](O)[C@H](O)[C@@H]1O)[C@@H](CCCCCCC[C@@H]1C[C@@H]1CCCCCCCCCC)OC=C(C)C
IC50 [8]: 28 µM

COC(=O)/C1=C/[C@@H]2[C@@H](C(C)C)CC=C(C)[C@@H]2C[C@H](OC(=O)/C=C/c2cn(C)cn2)[C@]2(C)C=C[C@@]1(O)O2 [SARCODICTYIN A]
IC50 [2]: 0.34 µM
TP [3]: 67%
TP [4]: 67%

CCCCCCCCCC[C@H]1C[C@H]1CCCC/C=C\CC[C@@H](O)C(=O)N[C@@H](CO[C@@H]1O[C@@H](CO)[C@@H](O)[C@H](O)[C@@H]1OCC=C(C)C)[C@H](O)CCCCCCC[C@@H]1C[C@@H]1CCCCCCCCCC
IC50 [8]: > 50 µM

CCCCC/C=C\C/C=C\C/C=C\C1(/C=C\CCCC(=O)O)CC1
Inhibition [7]: 8%
